Active and inactive are the calls of the source. No cut-off for these calls is given here.
Experiments:
[1] = target: T1, C-X-C chemokine receptor type 3 (Homo sapiens) (UniProt P49682); test: Positive allosteric modulation of human CXCR3 expressed in HEK293T cell membranes after 30 mins by [35S]GTPgammaS incorporation assay; assay type: functional; details: HEK-293T
T1 sequence (whole entry): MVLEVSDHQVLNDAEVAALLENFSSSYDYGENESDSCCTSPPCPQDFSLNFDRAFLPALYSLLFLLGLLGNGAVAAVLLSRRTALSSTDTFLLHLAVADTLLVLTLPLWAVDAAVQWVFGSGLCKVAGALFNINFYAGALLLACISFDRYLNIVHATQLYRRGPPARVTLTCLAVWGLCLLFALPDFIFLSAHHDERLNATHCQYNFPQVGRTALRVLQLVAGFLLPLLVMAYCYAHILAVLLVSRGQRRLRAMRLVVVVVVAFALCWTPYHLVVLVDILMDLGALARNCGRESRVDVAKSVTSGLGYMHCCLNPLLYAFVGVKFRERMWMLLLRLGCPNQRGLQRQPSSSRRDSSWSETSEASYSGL
Procedure, shortened: (§1)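 Membranes from HEK293 cells stably expressing CXCR3 (30 µg/mL protein) in 20 mM HEPES, 10 mM MgCl2, 100 mM NaCl, 100 mg/L saponin, pH 7.4. Compound plus 1 µM GDP preincubated 30 min at 37 °C, then 0.10 nM [35S]GTPγS added for 30 min at 37 °C. Filtered on GF/B and counted. Efficacy expressed as % of CXCL11. Three experiments in triplicate, pEC50 by nonlinear regression.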

[2] = target: T1, C-X-C chemokine receptor type 3 (Homo sapiens); test: Positive allosteric modulation of human CXCR3 expressed in HEK293T cell membranes after 30 mins by [35S]GTPgammaS incorporation assay relative to CXCL11; assay type: functional; details: HEK-293T; procedure, shortened: as §1
[3] = Cytotoxicity against HEK293T cells expressing CXCR3 at 10 uM incubated overnight by ApoTox-Glo Triplex assay; assay type: cell-based; details: human, hek-293t
Procedure, shortened: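 10,000 HEK293T cells stably expressing CXCR3 incubated overnight with compound at 10 µM. ApoTox-Glo triplex. Viability read by fluorescence at 400Ex/505Em (GF-AFC) and cytotoxicity at 485Ex/520Em (bis-AAF-R110), each after a 30 min reagent step. Caspase-3/7 luminescence then read after a further 30 min.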

[4] = target: T1, C-X-C chemokine receptor type 3 (Homo sapiens); test: Inhibition of CXCL11-mediated activation of human CXCR3 expressed in HEK cells; assay type: cell-based; details: HEK293
[5] = target: T1, C-X-C chemokine receptor type 3 (Homo sapiens); test: Inhibition of CXCL10-mediated activation of human CXCR3 expressed in HEK cells; assay type: cell-based; details: HEK293
[6] = target: T1, C-X-C chemokine receptor type 3 (Homo sapiens); test: Positive allosteric modulation of ProLink1-tagged wild type CXCR3 (unknown origin) expressed in HEK293T cells assessed as beta-arrestin-2 recruitment incubated for 4 hrs by chemiluminescence-based microplate reader method relative to CXCL11; assay type: cell-based; details: HEK-293T
Procedure, shortened: (§2)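 HEK293 cells stably expressing β-gal enzyme acceptor, transiently transfected with PK1- or PK2-tagged wild-type CXCR3, 2000 cells/well, grown overnight at 37 °C. Compounds or CXCL11 in PBS pH 7.4 with 0.20% BSA added for 4 h. Detection mix 60 min at room temperature, then chemiluminescence read. Efficacy expressed as % of CXCL11 effect. Two to three experiments in triplicate.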

[7] = target: T1, C-X-C chemokine receptor type 3 (Homo sapiens); test: Positive allosteric modulation of ProLink2-tagged wild type CXCR3 (unknown origin) expressed in HEK293T cells assessed as beta-arrestin-2 recruitment incubated for 4 hrs by chemiluminescence-based microplate reader method relative to CXCL11; assay type: cell-based; details: HEK-293T; procedure, shortened: as §2
[8] = target: T1, C-X-C chemokine receptor type 3 (Homo sapiens); test: Induction of C-terminal eGFP-tagged CXCR3 (unknown origin) internalization expressed in HEK293T cells at 1 to 10 uM after 60 mins by scanning laser confocal microscopy; assay type: cell-based; details: HEK-293T
Procedure, shortened: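 HEK293T cells transiently transfected with C-terminally eGFP-tagged CXCR3, moved to poly-L-lysine coverslips at 24 h. Two days post-transfection, treated 60 min at 37 °C with compound (10 µM and 1 µM) or 100 nM CXCL11. Fixed in 4% paraformaldehyde and imaged by confocal laser scanning microscopy.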

[9] = target: T1, C-X-C chemokine receptor type 3 (Homo sapiens); test: Induction of FLAG-tagged CXCR3 (unknown origin) internalization expressed in HEK293T cells at 10 uM after 60 mins by ELISA; assay type: cell-based; details: HEK-293T
Procedure, shortened: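 FLAG-CXCR3-transfected HEK293T cells replated on poly-D-lysine. At 48 h, serum-free DMEM with compound (10 µM) or CXCL11 (100 nM) for 1 h at 37 °C. Cells fixed in 4% formaldehyde. Surface receptor detected with anti-FLAG antibody and peroxidase-conjugated anti-mouse IgG, o-phenylenediamine substrate, stopped with 1M H2SO4, absorbance at 492 nm.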

[10] = target: T1, C-X-C chemokine receptor type 3 (Homo sapiens); test: Displacement of [125I]CXCL11 from human CXCR3 isoform 1 expressed in African green monkey COS7 cells after 3 hrs by liquid scintillation counting method; assay type: cell-based; details: COS-7
Procedure, shortened: (§3)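 Cells washed in 50 mM HEPES/5 g/L BSA and chilled 15 min at 4 °C. Ligands added, then 10-15 pM [125I]CXCL11 (Chloramine-T labelled, HPLC-purified). Incubation 3 h at 4 °C, washes, bound radioactivity read by liquid scintillation.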

[11] = target: T1, C-X-C chemokine receptor type 3 (Homo sapiens); test: Displacement of [125I]CXCL11 from human CXCR3 isoform 1 expressed in African green monkey COS7 cells at 1 uM after 3 hrs by liquid scintillation counting method; assay type: cell-based; details: COS-7; procedure, shortened: as §3
[12] = target: T1, C-X-C chemokine receptor type 3 (Homo sapiens); test: Positive allosteric modulation of CXCR3 (unknown origin) expressed in HEK293 cells assessed as induction of cell migration at 100 nM after 5 hrs by transwell migration assay relative to control; assay type: cell-based
Procedure, shortened: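 HEK293 cells transiently transfected with CXCR3 by calcium phosphate, used 48 h later, serum-starved. Compound placed in lower (source) chamber in 0.2% serum DMEM. Cells (1 × 10^5/well) in upper chamber, 5 h migration at 37 °C. Crystal-violet-stained migrated cells counted in 5 predefined areas and compared with buffer control.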

[13] = target: T1, C-X-C chemokine receptor type 3 (Homo sapiens); test: Antagonist activity at CXCR3 (unknown origin) expressed in HEK293 cells assessed as inhibition of CXCL11-mediated cell migration after 5 hrs by transwell migration assay; assay type: cell-based
Procedure, shortened: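 CXCR3-transfected HEK293 cells (calcium phosphate, used 48 h post-transfection), serum-starved, pre-incubated 15 min with compound. Compound present in both upper chamber (1 × 10^5 cells/well, 0.2% serum DMEM) and lower chamber containing CXCL11. Migration 5 h at 37 °C. Migrated cells fixed in 3.7% formaldehyde, stained with crystal violet, counted in 5 predefined areas.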

[14] = target: T1, C-X-C chemokine receptor type 3 (Homo sapiens); test: Effect on CXCL11-induced beta-arrestin-2 recruitment to wild type CXCR3 (unknown origin) expressed in HEK293T cells at 10 to 1000 nM incubated for 4 hrs by chemiluminescence-based microplate reader method; assay type: cell-based; details: HEK-293T
[15] = target: T1, C-X-C chemokine receptor type 3 (Homo sapiens); test: Positive allosteric modulation of ProLink1-tagged wild type CXCR3 (unknown origin) expressed in HEK293T cells assessed as beta-arrestin-2 recruitment incubated for 4 hrs by chemiluminescence-based microplate reader method; assay type: cell-based; details: HEK-293T; procedure, shortened: as §2
[16] = target: T1, C-X-C chemokine receptor type 3 (Homo sapiens); test: Positive allosteric modulation of ProLink1-tagged wild type CXCR3 (unknown origin) expressed in HEK293T cells assessed as beta-arrestin-2 recruitment at 10 uM incubated for 4 hrs by chemiluminescence-based microplate reader method; assay type: cell-based; details: HEK-293T; procedure, shortened: as §2

Row | pEC50 [1] | Efficacy [2] | inhibition [4] | inhibition [5] | Efficacy [6] | Efficacy [7] [%] | Activity [8] | Activity [9] | inhibition [10] | inhibition [11] | fold change (FC) [12] | inhibition [13] | Activity [14] | pEC50 [15] | Activity [16] [%] | SMILES | Activity [3]
1 | inactive | inactive | inactive | inactive | 30% | 66 | Active | Active | inactive | inactive | 0.25 | inactive | inactive |  |  | CC(C)(C)OC(=O)N[C@@H](CCCCNC(=O)[C@@H]1Cc2ccccc2CN1C(=O)CCC(=O)c1ccccc1)C(=O)NCC(c1ccccc1)c1ccccc1 | Non-toxic
2 |  | 50% | inactive | inactive | inactive |  | inactive |  | inactive | inactive | 0.25 | inactive |  | inactive |  | COc1ccc(C(=O)CCC(=O)N2Cc3ccccc3C[C@H]2C(=O)NCCCC[C@H](NC(=O)OC(C)(C)C)C(=O)NCC(c2ccccc2)c2ccccc2)cc1 | Non-toxic
3 |  | 47% |  |  |  |  |  |  |  |  |  |  |  |  | 70 | CC(C)(C)OC(=O)NCCCC[C@H](NC(=O)[C@@H]1Cc2ccccc2CN1C(=O)CCC(=O)c1ccccc1)C(=O)NCC(c1ccccc1)c1ccccc1 | 

From ChEMBL document CHEMBL3784986, “Discovery and Characterization of Biased Allosteric Agonists of the Chemokine Receptor CXCR3” (J Med Chem, 2016)
